This data set is described as follows: Toxicity liver stage against HepG2, at 10uM. Type of data set: cell-based. Further details: test concentration 10 uM, cell line HepG2-A16-CD81EGFP. To be noted: human, HepG2-A16-CD81EGFP cells; read-out: INHIBITION
A digest of the protocol:
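Uninfected HepG2-A16-CD81EGFP cells, 3 × 10^3 per well, 1536-well, plated on prespotted compound at 10 μM final, parasite-free screening media added to match infected plates; puromycin 10 μM positive, DMSO 0.5% negative; run in parallel with 48 h PbLuc assay at 37 °C, 5% CO2; viability by CellTiter-Glo luminescence, normalized to controls.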
Take `O=C1CCC(=O)c2oc3ccccc3c2N1`: the cytotoxicity at 10 µM was found to be 4.34%.
For `Cc1cccc(O[C@H]2COCCN(C3CCC3)C2)n1`, the cytotoxicity at 10 µM was -4.81%.
Take `CN1CCOC[C@H]1c1nc(-c2ccccc2)c[nH]1`: the cytotoxicity at 10 µM was -7.24%.
With `COc1ccc(-c2noc([C@@H](C)NC(=O)NC(C)(C)C)c2C(=O)O)cc1`, the cytotoxicity at 10 µM is -1.63%.
For `COc1ccc(CN2C[C@H]3CN(C(=O)c4ccno4)CCN3C2=O)cc1`, the cytotoxicity at 10 µM was -4.23%.
In the case of `CN1[C@@H](CCC(=O)NCc2ccc(F)cc2)CNC(=O)[C@H]2NCC[C@H]21`, the cytotoxicity at 10 µM stood at 7.6%.
Take `Cc1cccc(CNC[C@H]2Cn3cc(-c4ccccc4)nc3CO2)n1`: the cytotoxicity at 10 µM was -2.59%.
In the case of `Cc1nn2cnnc2c(C)c1CCC(=O)Nc1nnc(C(C)C)s1` it was -3.25%.
Next, `CC(C)c1sc(Cl)nc1C(=O)NCc1ccncc1`: 0.649%.
Regarding `Cn1c(-c2ccccc2)nn(CCNS(=O)(=O)c2ccccc2Cl)c1=O`, the cytotoxicity at 10 µM was -2.85%.
For the molecule `Cn1cnc2c1C(C(=O)N1CCCC1)N(S(C)(=O)=O)CC2` (configuration not stated), the cytotoxicity at 10 µM was found to be 6.22%.
As for `O=C1NCCO[C@H]2CN(C(=O)CCc3ccc(Cl)cc3)CC[C@@H]12`, the cytotoxicity at 10 µM worked out at 11.1%.
Consider `O=c1[nH]c2c(c(=O)n1C1CCCCC1)CCC2Nc1ccccc1` (configuration not stated), for which the cytotoxicity at 10 µM amounted to 0.795%.
Turning to `Cn1nc(C(=O)NN2CCOCC2)c(Cl)c1C(F)(F)F`, the cytotoxicity at 10 µM is 2.99%.
For the molecule `CSc1ncnc(NCc2ccccc2F)c1C#N`, the cytotoxicity at 10 µM was found to be 1.67%.
Regarding `CCC(=O)NCCNC(=O)c1nn(C)c(C)c1Cl`, the cytotoxicity at 10 µM turned out to be 5.05%.
With `CN1CCCCC(C2CCN(S(=O)(=O)c3cn(C)cn3)CC2)C1=O` (configuration not stated), the cytotoxicity at 10 µM is 3.13%.
In the case of `CC(C)(C)c1ccc(C(=O)NCCCNC(=O)c2cnccn2)cc1` it was 6.58%.
Next, `CNc1cc(C(=O)N2CCOC(C(=O)NC3CCCC3)C2)ccn1` (configuration not stated): 8.16%; `CO[C@H]1CN(S(=O)(=O)c2ccc(F)cc2)C[C@@]12CCCO2`: 13.2%.
`CC(C(=O)N(Cc1ccc(C#N)cc1)CC(F)(F)F)S(C)(=O)=O` (configuration not stated): the cytotoxicity at 10 µM was -2.6%.
With `O=C1CC(N(C(=O)Cc2csc(-c3ccccc3)n2)C2CC2)C(=O)N1` (configuration not stated), the cytotoxicity at 10 µM came to 3.51%.
For the molecule `Cc1cc(C(=O)N2CCNC(=O)C2)c(C)n1CC(F)(F)F`, the cytotoxicity at 10 µM stood at 0.962%.
Turning to `CN1CCN(CCOc2ccc(NC(=O)c3ccc[nH]3)cc2)CC1`, the cytotoxicity at 10 µM was -3.26%.
`CC(C)(C)C1CCC(O)(CNC(=O)CCS(C)(=O)=O)CC1` (configuration not stated): the cytotoxicity at 10 µM came to 6.51%.
For `COc1ccc(Cl)cc1CCNC(=O)NCc1ncnn1C`, the cytotoxicity at 10 µM turned out to be 2.06%.
Next, `CC(NC(=O)N1CCCCCC1)c1ccc(S(N)(=O)=O)cc1` (configuration not stated): -6.06%; `CN1N=C(C(=O)N2CCN(c3ncccc3Cl)CC2)CCC1=O`: 0.0793%.
As to `O=C(NCCC(=O)N1CCCC1)C(OC1CCCC1)c1ccccc1` (configuration not stated), the cytotoxicity at 10 µM was -4.36%.
Consider `CCNC(=O)NC(=O)CNc1cc(C(=O)OC)cc(C(F)(F)F)c1`, for which the cytotoxicity at 10 µM is -7.03%.
Next, `CN1CCCN(c2nc3c(cnn3C(C)(C)C)c(=O)[nH]2)CC1`: -11.9%.
For `CC(C)c1nc(C2CCCN(c3ncccn3)C2)no1` (configuration not stated), the cytotoxicity at 10 µM is 12.4%.
Consider `O=C(NCC(O)COc1ccccc1)C1(c2ccc(F)cc2)CC1` (configuration not stated), for which the cytotoxicity at 10 µM was 1.3%.
In the case of `c1cc(-c2noc(-c3cc(C4CC4)on3)n2)cc(N2CCCCC2)n1`, the cytotoxicity at 10 µM worked out at 4.64%.
For the molecule `CCCNC(=O)CN1CCN(c2nc(CC)ns2)CC1`, the cytotoxicity at 10 µM was -3.53%.
Take `CN(C)C(=O)CCS(=O)(=O)Cc1coc(-c2ccc(F)cc2)n1`: the cytotoxicity at 10 µM was -2.26%.
For `CCSc1cc(C(=O)NCCNC(=O)N(C)C)ccn1`, the cytotoxicity at 10 µM was -3.63%.
Regarding `Cc1cc(NC(=O)C(c2cccc(F)c2)N2CCOCC2)sn1` (configuration not stated), the cytotoxicity at 10 µM was -3.98%.
Next, `COc1ccnc(NC(=O)c2cnccn2)c1`: 7.97%; `O=C(CNc1cc(Br)ccc1Br)NC1CCS(=O)(=O)C1` (configuration not stated): -5.88%.
In the case of `CCN(CC)C(=O)c1ccc(CNc2ncc(C#N)cc2Cl)cc1` it was 5.87%.
As for `CC1CCN(C(=O)C(C)N2CCN(c3nccs3)CC2)CC1` (configuration not stated), the cytotoxicity at 10 µM amounted to 0.583%.
Consider `CC(=O)N1CCN(C(=O)CNc2ccc3sccc3c2)CC1`, for which the cytotoxicity at 10 µM came out at 0.335%.
For `CCN(Cc1cnn(C)c1)C(=O)c1ccccc1O`, the cytotoxicity at 10 µM was 1.89%.
In the case of `CN(CC(=O)NC(C)(C#N)C1CC1)Cc1nc2ccccc2n1C` (configuration not stated), the cytotoxicity at 10 µM is -3.72%.
For `O=C(CSc1nnc[nH]1)NCc1sccc1Br`, the cytotoxicity at 10 µM was determined as 0.388%.
As for `N#Cc1ccc(N2CCN(c3ccc4nncn4n3)CC2)nc1`, the cytotoxicity at 10 µM is -13.3%.
For the molecule `O=c1oc(-c2cccs2)nn1CC(O)c1ccc(F)cc1` (configuration not stated), the cytotoxicity at 10 µM came to 20.4%.
In the case of `Cc1ccc(NC(=O)NC(C)C(=O)N2CCS(=O)(=O)CC2)cc1` (configuration not stated) it was -5.1%; in that of `Cc1n[nH]c(C2CN(CC(=O)NCCc3ccsc3)CCO2)n1` (configuration not stated), -0.524%; in that of `CCn1cncc1-c1nc2c([nH]1)CC(C)(C)CNC2=O`, 7.51%.
With `Cc1noc(C)c1CNC(=O)c1cn(CCC2CCCCN2)nn1` (configuration not stated), the cytotoxicity at 10 µM amounted to 0.872%.
In the case of `CC(C)C(=O)N1CCN(C(=O)c2cc(Cl)no2)[C@H]2CS(=O)(=O)C[C@H]21`, the cytotoxicity at 10 µM is 8.48%.
In the case of `Cc1ccc(C(=O)N2CCc3ncccc3C2)cc1N1CCNC1=O` it was -4.33%; in that of `c1cnnc(-c2noc(COCC3CCCO3)n2)c1` (configuration not stated), 2.66%.
As for `c1cncc(NCCNC2CCSCC2)c1`, the cytotoxicity at 10 µM is -0.307%.
For the molecule `COC(=O)c1ccc2ccn(CC3CCCCO3)c(=O)c2c1` (configuration not stated), the cytotoxicity at 10 µM was -0.551%.
As to `CN1CCCN(C(=O)c2cnc(C(C)(C)C)nc2O)CC1`, the cytotoxicity at 10 µM is -0.0816%.
Consider `CN(Cc1cc(-c2ccncc2)no1)Cc1nccn1C`, for which the cytotoxicity at 10 µM came out at 0.884%.
Next, `CN(C)CCNc1cc(-c2ccc[nH]c2=O)c2cc[nH]c2n1`: 9.26%; `CC(C)N1CCCC(CN(C)c2ccc(Cn3ccnc3)cn2)C1` (configuration not stated): -127%.
In the case of `O=C(O)c1cc(-c2cccnc2)cc(S(=O)(=O)N2CCCCCC2)c1`, the cytotoxicity at 10 µM is -2.88%.
With `CC(C)(C)c1ncc2c(n1)CN(C(=O)c1ccncc1)C2`, the cytotoxicity at 10 µM is -12.5%.
For `Cn1c(Cn2ccnc2)nnc1C1CCN(Cc2cccnc2N)CC1`, the cytotoxicity at 10 µM was -8.37%.
Consider `CN1CCN(C2CCN(CCOc3ccccc3F)CC2)C1=O`, for which the cytotoxicity at 10 µM is 0.174%.
Next, `Cc1nccn1C1CCCN(C(=O)c2ccc(N(C)C)nn2)C1` (configuration not stated): -17.7%.
As for `CCOc1ncccc1NC(=O)N1CCN(CC(=O)NC)CC1`, the cytotoxicity at 10 µM was -2.66%.
With `CCOc1ncccc1CNc1nnc(C)c(C)c1C#N`, the cytotoxicity at 10 µM is -12.1%.
Consider `COc1ncccc1CNC(=O)c1cc(Cl)ccn1`, for which the cytotoxicity at 10 µM is -7.51%.
For `Cc1ccc(C(=O)Nc2cc(C(C)C)n[nH]2)cn1`, the cytotoxicity at 10 µM was determined as 55.8%.
As to `Cn1ccc(C(=O)N2CCN(CCc3ccccc3)CC2)cc1=O`, the cytotoxicity at 10 µM amounted to 5.8%.
With `c1csc(CN2CCC3(COCCN(CC4CC4)C3)C2)n1` (configuration not stated), the cytotoxicity at 10 µM is 1.44%.
